Our source for the Change and IC50 values is ChEMBL document CHEMBL1123399, “Cardiotonic agents. 3. Synthesis and biological activity of novel 6-(substituted 1H-imidazol-4(5)-yl)-3(2H)-pyridazinones” (J Med Chem, 1986).

The test system of test [1] is Canis familiaris. Description: Percent change in blood pressure in anesthetized dogs at 0.31 mg/kg. It is filed as functional, Canis lupus familiaris. Put shortly: (§1)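 Acutely instrumented anesthetized dogs, 30 min control period. Drug in saline or dilute HCl/NaOH diluted with saline, given i.v. cumulatively, 0.1 ml/kg over 1 min. Half-log doses 0.01–1.0 mg/kg, 10-30 min between doses. One compound per dog. Heart rate, aortic pressure and LV dP/dtmax recorded as change from preceding baseline. Values are means of two experiments.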

For test [2], the system named is Canis familiaris. Kind of test: Percent change in dP/dtmax (contractility) in anesthetized dogs at 1 mg/kg. It is filed as functional, Canis lupus familiaris. Summed up:
as §1

The subject of test [3] is Canis familiaris. Description: Percent change in heart rate in anesthetized dogs at 1 mg/kg. In kind it is functional, Canis lupus familiaris. Summed up:
as §1

The subject of test [4] is Canis familiaris. Kind of test: Percent change in heart rate in anesthetized dogs at 0.1 mg/kg. In kind it is functional, Canis lupus familiaris. Summed up: as §1
Test [5] has as its system Canis familiaris. Description: Percent change in blood pressure in anesthetized dogs at 0.01 mg/kg. It is filed as functional, Canis lupus familiaris. Summed up:
as §1

The test system of test [6] is Canis familiaris. Kind of test: Percent change in blood pressure in anesthetized dogs at 0.03 mg/kg. In kind it is functional, Canis lupus familiaris. Put shortly: as §1
The subject of test [7] is Canis familiaris. Description: Percent change in heart rate in anesthetized dogs at a 0.01 mg/kg. In kind it is functional, Canis lupus familiaris. Summed up:
as §1

Test [8] deals with Canis familiaris. Kind of test: Percent change in dP/dtmax was measured in anesthetized dogs at a dose of 0.01 mg/kg. In kind it is functional, Canis lupus familiaris. Put shortly:
as §1

Test [9] has as its system Canis familiaris. Description: Percent change in heart rate in anesthetized dogs at 0.31 mg/kg. In kind it is functional, Canis lupus familiaris. Summed up:
as §1

Test [10] relates to Canis familiaris. Description: Percent change in heart rate in anesthetized dogs at 0.03 mg/kg. In kind it is functional, Canis lupus familiaris. Summed up: as §1
Test [11] concerns Canis familiaris. Description: Percent change in blood pressure in anesthetized dogs at 1 mg/kg. It is filed as functional, Canis lupus familiaris. Summed up:
as §1

For test [12], the system named is Canis familiaris. Description: Percent change in blood pressure in anesthetized dogs at 0.1 mg/kg. In kind it is functional, Canis lupus familiaris. Summed up:
as §1

For test [13], the target named is Phosphodiesterase 3 (Cavia porcellus). Description: Inhibition of guinea pig phosphodiesterase type III.
Test [14] shares this target. The description is as above. This is another data set of the same source.
Test [15] deals with Canis familiaris. Kind of test: Percent change in blood pressure in anesthetized dogs 1 mg/kg. In kind it is functional, Canis lupus familiaris. Put shortly:
as §1

Test [16] relates to Canis familiaris. Kind of test: Percent change in heart rate in anesthetized dogs. It is filed as functional, Canis lupus familiaris. Put shortly: as §1

Molecules are shown by their SMILES. “And” between values parts separate entries of the source, which are not always exact repeats. Equal entries are not always repeated.

Turning to `Cl.O=C1CCC(c2cn(Cc3ccccc3)c(-c3ccccc3)n2)=NN1`, the Change in test [1] was -4.5%; in test [2], 3%; in test [3] it was 8%; in [4], 19%; in [5] it was 1%; in test [6], -0.5%. Also, the Change was 2% in test [7]; 2.5% and 4.5% and 12.5% and 10.5% in [8]; 18.5% in test [9]; 1.5% in [10]; -4.75% in test [11]; 0% in test [12].

The IC50 is the concentration that inhibits the measured activity by half. Read a high IC50 as weaker potency in that assay. In the case of `Cn1c(-c2ccc(O)nn2)cnc1-c1ccccc1`, the Change in [1] was -0.25%; in test [2] it was 17%; in [3], -1.5%; in [4], -1.5%; in test [5], 1.5%; in test [6], 0.75%. For the same molecule, the Change in test [7] is on record as -0.5%; in [9], -3%; in test [10], -1%; in [11], -2.5%; in test [12], -1.75%. In addition, in test [13], the IC50 was found to be 160 µM.

With `Cn1c(C2=NNC(=O)CC2)cnc1-c1ccccc1`, the Change in [1] came out at 0%; in test [2] it was 30.5%; in [3], 5.5%; in test [4] it was 4.5%; in test [5], 1.75%; in test [6], 1.75%. Further, the Change in test [7] is 3%; in test [8], 7% and 10% and 11% and 16.5%; in test [9] it was 5%; in test [10], 3.5%; in [11] it was -2.25%; in test [12], 1.5%. Also, the IC50 in test [13] was found to be 38 µM.

As to `Cn1cc(C2=NNC(=O)CC2)nc1-c1ccccc1`, the Change is -23.2% in [1]; 95% in [2]; 29.5% in test [3]; 29.5% in test [4]; -1.2% in test [5]; -5% in test [6]. Moreover, the Change in test [7] is listed as 3.5%; in test [9], 34%; in [10], 13%; in test [11], -31.8%; in test [12], -11.8%. In test [13], this molecule came in with an IC50 of 12.1 µM.

Consider `Oc1ccc(-c2ccc(-c3ncc[nH]3)cc2)nn1`, for which the Change in [1] is -26.5%; in [4], 31.5%; in test [5] it was -1%; in test [6] it was -2.5%; in test [7], 1.5%; in test [9], 30.5%. Moreover, the Change in test [10] is 12.5%; in test [12], -26%.

`COc1ccc(-c2nc(C3=NNC(=O)CC3)cn2C)cc1OC`: the Change in test [1] is 0%; in test [2], 0%; in [3] it was 8.5%; in [4] it was 1.5%; in test [5], -1%; in test [6], -1.25%. In addition, the Change in test [7] is 2.5; in test [8], 2% and 2.5% and 9.5%; in test [9], 5%; in [10], 0.5%; in test [11], 1.5%; in test [12] it was -0.25%. In test [14], this molecule displayed an IC50 of 128 µM.

Regarding `COc1ccc(-c2nc(-c3ccc(O)nn3)cn2C)cc1OC`, the Change in test [1] is -1%; in test [2] it was 13%; in test [3], 0.5%; in test [4] it was -0.5%; in [5], 0%; in test [6], 1.5%. For the same molecule, the Change in [7] is 1.5%; in [8], 3.5% and 6% and 4.5% and 5%; in test [9] it was -1%; in test [10], 1%; in test [11], -4.5%; in test [12], 0%. In test [13], the IC50 amounted to 75 µM.

For the molecule `Cn1cc(-c2ccc(O)nn2)nc1-c1ccccc1`, the Change is -15.75% in test [1]; 186% in [2]; 63.5% in [3]; 21.5% in test [4]; -1.5% in test [5]; -0.25% in [6]. In addition, the Change in test [7] is reported as 1.5%; in [9], 50.5%; in [10], 9.5%; in [11], -31.25%; in [12] it was -6.5%.

Turning to `Oc1ccc(-c2cn(Cc3ccccc3)c(-c3ccccc3)n2)nn1`, the Change in test [1] is reported as 3%; in test [2], 55%; in test [3], 8%; in [4] it was -1%; in test [15], 2%; in [5], 8.5%. The Change in [6] is 6.5%; in test [7], 3%; in [8], 21% and 29% and 17% and 28%; in [9], 3%; in [10] it was -1%; in test [12], 8%.

Regarding `O=C1CCC(c2ccc(-n3ccnc3)cc2)=NN1` [IMAZODAN], the Change in [16] was 33.8%; in test [1], -13.2%; in test [4], 6.2%; in [5], -0.7%; in test [6], -4.1%; in test [7], 0%. Besides, the Change in test [9] is listed as 19.2%; in test [10], 5.6%; in test [11], -22.4%; in test [12] it was -5.3%.
